Tests used:
[1] = Cmax in Sprague-Dawley rat at 10 mg/kg, po; assay type: ADME, organism-based; set-up: dose 10 mg/kg, route oral; conditions: in vivo
[2] = Distribution coefficient, log D by shake flask method; assay type: physicochemical; conditions: octanol/water
Outline: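 LogD measured by the shake-flask method; described elsewhere in the paper as lipophilicity at pH 7.4.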

[3] = Clearance in Sprague-Dawley rat at 5 mg/kg, iv and 10 mg/kg, po; assay type: ADME, organism-based; conditions: in vivo
[4] = Oral bioavailability in Sprague-Dawley rat at 10 mg/kg, po; assay type: ADME, organism-based; conditions: in vivo
Outline: (§1)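 Sprague–Dawley rats, three animals per route; i.v. dose 5 mg/kg and oral 10 mg/kg. Brain concentrations and brain/plasma ratios taken from the oral dosing at 1 and 4 h post-dose.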

[5] = Ratio of drug level in brain to plasma in Sprague-Dawley rat at 10 mg/kg, po after 4 hrs; assay type: ADME, organism-based; set-up: dose 10 mg/kg, route oral; conditions: brain and plasma, read-out: BPR; outline: as §1
[6] = Volume of distribution in Sprague-Dawley rat at 5 mg/kg, iv and 10 mg/kg, po; assay type: ADME, organism-based; conditions: in vivo; outline: as §1
[7] = Half life in Sprague-Dawley rat at 5 mg/kg, iv and 10 mg/kg, po; assay type: ADME, organism-based; conditions: in vivo
[8] = Ratio of drug level in brain to plasma in Sprague-Dawley rat at 10 mg/kg, po after 1 hr; assay type: ADME, organism-based; set-up: dose 10 mg/kg, route oral; conditions: brain and plasma, read-out: BPR; outline: as §1
[9] = Tmax in Sprague-Dawley rat at 5 mg/kg, iv and 10 mg/kg, po; assay type: ADME, organism-based; conditions: in vivo; outline: as §1
[10] = Drug level in Sprague-Dawley rat brain at 10 mg/kg, po after 1 hr; assay type: ADME, organism-based; set-up: dose 10 mg/kg, route oral; conditions: read-out: Drug uptake
[11] = AUC in Sprague-Dawley rat at 10 mg/kg, po; assay type: ADME, organism-based; set-up: dose 10 mg/kg, route oral; conditions: plasma
[12] = Drug level in Sprague-Dawley rat brain at 10 mg/kg, po after 4 hrs; assay type: ADME, organism-based; set-up: dose 10 mg/kg, route oral; conditions: read-out: Drug uptake
Melanocortin receptor 4 [13] = molecular target: T1, Melanocortin receptor 4 (Homo sapiens, UniProt P32245); assay: Displacement of [125I]NDPMSH from human MC4R expressed in HEK293 cells; assay type: cell-based
[14] = Ratio of drug level in brain to plasma in CD1 mouse at 5 mg/kg, iv after 1 hr; assay type: ADME, organism-based; set-up: dose 5 mg/kg, route intravenous; conditions: brain and plasma, read-out: BPR
[15] = Ratio of drug level in brain to plasma in CD1 mouse at 5 mg/kg, iv after 4 hrs; assay type: ADME, organism-based; set-up: dose 5 mg/kg, route intravenous; conditions: brain and plasma, read-out: BPR
[16] = Drug level in CD1 mouse brain at 5 mg/kg, iv after 1 hr; assay type: ADME, organism-based; set-up: dose 5 mg/kg, route intravenous; conditions: read-out: Drug uptake
Outline: (§2)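 CD-1 mice, three animals, dosed i.v. at 5 mg/kg and by oral gavage at 10 mg/kg. Plasma CL, Vd, t1/2, Cmax, Tmax, oral AUC and F% were derived. Brain concentrations and brain/plasma ratios at 1 and 4 h were taken from the i.v. dosing.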

[17] = Cmax in CD1 mouse at 10 mg/kg, po after 6 hrs; assay type: ADME, organism-based; set-up: dose 10 mg/kg, route oral; conditions: in vivo; outline: as §2
[18] = Tmax in CD1 mouse at 10 mg/kg, po; assay type: ADME, organism-based; set-up: dose 10 mg/kg, route oral; conditions: in vivo
Outline: (§3)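 CD-1 mice, three animals per route; single i.v. dose at 5 mg/kg and oral gavage at 10 mg/kg. Plasma PK parameters derived; brain concentrations and brain/plasma ratios taken from the i.v. dosing at 1 and 4 h.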

[19] = Bioavailability in CD1 mouse at 10 mg/kg, po; assay type: ADME, organism-based; conditions: in vivo; outline: as §2
[20] = Half life in CD1 mouse at 5 mg/kg, iv; assay type: ADME, organism-based; set-up: dose 5 mg/kg, route intravenous; conditions: in vivo; outline: as §2
[21] = AUC in CD1 mouse at 10 mg/kg, po; assay type: ADME, organism-based; set-up: dose 10 mg/kg, route oral; conditions: plasma; outline: as §2
[22] = Drug level in CD1 mouse brain at 5 mg/kg, iv after 4 hrs; assay type: ADME, organism-based; set-up: dose 5 mg/kg, route intravenous; conditions: read-out: Drug uptake; outline: as §2
[23] = Clearance in CD1 mouse at 5 mg/kg, iv; assay type: ADME, organism-based; set-up: dose 5 mg/kg, route intravenous; conditions: in vivo; outline: as §2
[24] = Volume of distribution in CD1 mouse at 5 mg/kg, iv; assay type: ADME, organism-based; set-up: dose 5 mg/kg, route intravenous; conditions: in vivo; outline: as §3
[25] = Volume of distribution in Sprague-Dawley rat at 2.5 mg/kg, iv and 10 mg/kg, po; assay type: ADME, organism-based; conditions: in vivo
Outline: (§4)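 Sprague–Dawley rats, three animals per route; i.v. given at 2.5 mg/kg and oral at 10 mg/kg; plasma PK parameters calculated from these dosings.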

Melanocortin receptor 3 = Melanocortin receptor 3 (Homo sapiens, UniProt P41968); assay: Displacement of [125I]NDPMSH from human MC3R expressed in HEK293 cells; assay type: cell-based
Melanocortin receptor 5 = Melanocortin receptor 5 (Homo sapiens, UniProt P33032); assay: Displacement of [125I]NDPMSH from human MC5R expressed in HEK293 cells; assay type: cell-based
[26] = molecular target: T2, Melanocyte-stimulating hormone receptor (Homo sapiens, UniProt Q01726); assay: Displacement of [125I]NDPMSH from human MC1R expressed in HEK293 cells; assay type: cell-based
Target sequence in this assay (Q01726 whole entry): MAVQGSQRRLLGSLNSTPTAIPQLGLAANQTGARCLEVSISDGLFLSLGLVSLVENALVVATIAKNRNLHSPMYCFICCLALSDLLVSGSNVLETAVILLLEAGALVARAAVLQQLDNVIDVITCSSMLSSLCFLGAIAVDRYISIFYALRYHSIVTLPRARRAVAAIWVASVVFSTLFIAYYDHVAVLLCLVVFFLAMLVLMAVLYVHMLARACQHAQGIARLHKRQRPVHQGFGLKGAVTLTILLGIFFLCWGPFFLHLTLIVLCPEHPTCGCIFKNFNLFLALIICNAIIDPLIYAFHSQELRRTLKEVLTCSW

Melanocortin receptor 4 [27] = molecular target: T1, Melanocortin receptor 4; assay: Antagonist activity at human MC4R expressed in HEK293 cells assessed as inhibition of alpha-MSH-stimulated cAMP production; assay type: functional, cell-based
[28] = Half life in Sprague-Dawley rat at 2.5 mg/kg, iv and 10 mg/kg, po; assay type: ADME, organism-based; conditions: in vivo
Outline: (§5)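 Sprague–Dawley rats, three animals, dosed i.v. at 2.5 mg/kg and orally at 10 mg/kg. CL and t1/2 were derived from the plasma profile.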

[29] = Tmax in Sprague-Dawley rat at 2.5 mg/kg, iv and 10 mg/kg, po; assay type: ADME, organism-based; conditions: in vivo; outline: as §4
[30] = Clearance in Sprague-Dawley rat at 2.5 mg/kg, iv and 10 mg/kg, po; assay type: ADME, organism-based; conditions: in vivo; outline: as §5
[31] = Apparent permeability from apical to basolateral side of Caco-2 cells; assay type: ADME, cell-based; conditions: human
Outline: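 Caco-2 monolayer permeability, with Papp measured in the apical-to-basolateral direction.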

[32] = molecular target: T2, Melanocyte-stimulating hormone receptor; assay: Displacement of [125I]NDPMSH from human MC1R expressed in HEK293 cells at 10 uM; assay type: cell-based
Target sequence in this assay (Q01726 whole entry, looked up): as the sequence (Q01726 whole entry) above

[33] = molecular target: Growth hormone secretagogue receptor type 1 (Homo sapiens, UniProt Q92847); assay: Agonist activity at GHSR; assay type: functional
Chain of Growth hormone secretagogue receptor type 1 (Q92847 whole entry): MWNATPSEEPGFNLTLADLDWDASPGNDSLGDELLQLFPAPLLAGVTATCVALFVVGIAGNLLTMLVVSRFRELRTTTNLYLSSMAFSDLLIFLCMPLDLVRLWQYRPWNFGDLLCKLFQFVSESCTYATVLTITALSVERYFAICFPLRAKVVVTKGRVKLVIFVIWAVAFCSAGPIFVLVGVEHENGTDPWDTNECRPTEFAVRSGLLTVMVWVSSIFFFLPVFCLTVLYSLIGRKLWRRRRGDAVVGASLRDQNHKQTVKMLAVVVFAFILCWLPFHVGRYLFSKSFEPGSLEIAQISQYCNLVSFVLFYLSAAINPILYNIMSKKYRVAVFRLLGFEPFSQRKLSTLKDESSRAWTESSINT

T1 sequence (P32245 whole entry): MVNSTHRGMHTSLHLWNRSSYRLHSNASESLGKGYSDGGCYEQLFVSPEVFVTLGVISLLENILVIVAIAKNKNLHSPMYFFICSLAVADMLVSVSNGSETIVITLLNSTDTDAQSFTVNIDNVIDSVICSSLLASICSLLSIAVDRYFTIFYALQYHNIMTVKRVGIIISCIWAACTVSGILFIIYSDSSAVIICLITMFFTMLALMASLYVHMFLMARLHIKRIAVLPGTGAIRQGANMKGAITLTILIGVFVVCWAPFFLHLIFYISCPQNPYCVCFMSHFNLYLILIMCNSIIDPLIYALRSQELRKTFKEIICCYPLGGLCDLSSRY
Chain of Melanocortin receptor 3 (P41968 whole entry): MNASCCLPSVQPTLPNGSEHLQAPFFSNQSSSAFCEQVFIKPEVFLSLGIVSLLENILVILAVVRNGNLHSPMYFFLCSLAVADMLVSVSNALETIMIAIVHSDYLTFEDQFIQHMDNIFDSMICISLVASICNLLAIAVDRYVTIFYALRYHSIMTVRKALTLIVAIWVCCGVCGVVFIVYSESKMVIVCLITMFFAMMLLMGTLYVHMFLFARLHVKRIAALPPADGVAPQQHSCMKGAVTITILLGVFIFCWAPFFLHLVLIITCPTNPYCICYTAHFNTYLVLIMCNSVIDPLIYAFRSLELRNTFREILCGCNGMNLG
Chain of Melanocortin receptor 5 (P33032 whole entry): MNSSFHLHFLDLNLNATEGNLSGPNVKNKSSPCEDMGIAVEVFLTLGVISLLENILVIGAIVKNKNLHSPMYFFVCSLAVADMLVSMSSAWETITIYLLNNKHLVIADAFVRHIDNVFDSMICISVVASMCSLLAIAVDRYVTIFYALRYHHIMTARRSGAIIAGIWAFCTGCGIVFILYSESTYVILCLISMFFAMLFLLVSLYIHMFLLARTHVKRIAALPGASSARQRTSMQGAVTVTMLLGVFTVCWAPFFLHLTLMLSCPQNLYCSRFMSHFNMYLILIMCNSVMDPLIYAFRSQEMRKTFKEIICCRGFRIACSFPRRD

`Cc1ccc(N2CCN(C(=O)[C@@H](Cc3ccc(Cl)cc3Cl)N3CCCC3=O)CC2)c([C@H](CC(C)C)NC(=O)CCN(C)C)c1` showed a Cmax [1] of 40 ng/mL, a logD [2] of 3.9 and a clearance [3] of 38.7 mL/min/kg. It also gave a bioavailability [4] of 8.7%, a Kp at 4 h [5] of 0.3 and a Vd [6] of 8.8 L/kg. For the same compound, the half-life [7] was 2.6 h, the Kp at 1 h [8] was 0.2 and the Tmax [9] was 4 h. It also gave a concentration at 1 h [10] of 1.5 ng/g, an AUC [11] of 393 ng·h/mL and a concentration at 4 h [12] of 15 ng/g.

Compound `CC(C)C[C@H](NC(=O)CN)c1cccnc1N1CCN(C(=O)[C@H](C)Cc2ccc(Cl)cc2Cl)CC1` has a Ki (Melanocortin receptor 4 [13]) of 39 nM.

Work on `CC(C)C[C@@H](NC(=O)CN)c1cccnc1N1CCN(C(=O)[C@H](C)Cc2ccc(Cl)cc2Cl)CC1` yielded a Kp at 1 h [14] of 0.07, a Kp at 4 h [15] of 0.15 and a concentration at 1 h [16] of 35 ng/g. The Cmax [17] was 288 ng/mL, the Tmax [18] was 0.5 h and the bioavailability [19] was 12.6%. For the same compound, the half-life [20] was 5.2 h, the AUC [21] was 551 ng·h/mL and the concentration at 4 h [22] was 14 ng/g. The Ki (Melanocortin receptor 4 [13]) was 6 nM, the clearance [23] was 37.4 mL/min/kg and the Vd [24] was 16.8 L/kg.

In the case of `CC(C)C[C@H](N)c1cccnc1N1CCN(C(=O)CCc2ccc(Cl)cc2Cl)CC1`, the Ki (Melanocortin receptor 4 [13]) is reported as 890 nM.

For `Cc1ccc([C@@H](CC(C)C)NC(=O)CCN(C)C)c(N2CCN(C(=O)[C@H](C)Cc3ccc(Cl)cc3Cl)CC2)n1`, the Cmax [1] was 60 ng/mL, the Vd [25] was 18.6 L/kg and the Ki (Melanocortin receptor 3) was 3300 nM. For the same compound, the logD [2] was 3.3, the bioavailability [4] was 19.6% and the Kp at 4 h [5] was 0.2. It also gave a Ki (Melanocortin receptor 5) of 1200 nM, a Ki [26] of 6400 nM and an IC50 (Melanocortin receptor 4 [27]) of 49 nM. It also gave a half-life [28] of 3.3 h, a Ki (Melanocortin receptor 4 [13]) of 2.5 nM and a Kp at 1 h [8] of 0.2. It also gave a Tmax [29] of 2 h, a concentration at 1 h [10] of 15 ng/g and a clearance [30] of 64.9 mL/min/kg. It also gave an AUC [11] of 517 ng·h/mL and a concentration at 4 h [12] of 29 ng/g.

Work on `Cc1ccc(N2CCN(C(=O)[C@H](C)Cc3ccc(Cl)cc3)CC2)c([C@@H](N)CC(C)C)c1` yielded a Papp A→B [31] of 1.8 ×10⁻⁶ cm/s, an AUC [21] of 1760 ng·h/mL and an IC50 (Melanocortin receptor 4 [27]) of 570 nM.

`CC(C)C[C@@H](N)c1cccnc1N1CCN(C(=O)C(C)Cc2ccc(Cl)cc2Cl)CC1` (stereo not given in full) gave a Ki (Melanocortin receptor 4 [13]) of 36 nM.

Compound `CC(C)C[C@H](NC(=O)CN)c1cc(C(F)(F)F)ccc1N1CCN(C(=O)CCc2ccc(Cl)cc2Cl)CC1` has an Activity [32] of 18% and an AUC [21] of 687 ng·h/mL.

`CC(C)C[C@H](N)c1cc(C(F)(F)F)ccc1N1CCN(C(=O)CCc2ccc(Cl)cc2Cl)CC1` showed a Ki (Melanocortin receptor 4 [13]) of 75 nM.

With `Cc1ccc([C@H](N)CC(C)C)c(N2CCN(C(=O)[C@H](C)Cc3ccc(Cl)cc3Cl)CC2)n1` the Ki (Melanocortin receptor 4 [13]) was 44 nM.

`CC(C)C[C@@H](N)c1cccnc1N1CCN(C(=O)CCc2ccc(Cl)cc2Cl)CC1` showed a Ki (Melanocortin receptor 4 [13]) of 260 nM.

Work on `CC(C)C[C@H](NCCN)c1cccc(F)c1N1CCN(C(=O)[C@@H](Cc2ccc(Cl)cc2Cl)N2CCCC2=O)CC1` yielded a Kp at 4 h [15] of 0.23, a Cmax [17] of 552 ng/mL and a Papp A→B [31] of 2 ×10⁻⁶ cm/s. The Intrinsic activity [33] was 107%.

With `Cc1ccc(N2CCN(C(=O)[C@H](C)Cc3ccc(Cl)cc3)CC2)c([C@H](CC(C)C)NC(=O)CCN(C)C)c1` the Cmax [1] was 196 ng/mL, the Activity [32] was 34% and the Ki (Melanocortin receptor 3) was 2800 nM. The logD [2] was 2.4, the clearance [3] was 15 mL/min/kg and the bioavailability [4] was 19%. For the same compound, the Kp at 4 h [5] was 0.3, the Vd [6] was 4.1 L/kg and the Ki (Melanocortin receptor 5) was 710 nM. The half-life [7] was 3.1 h, the IC50 (Melanocortin receptor 4 [27]) was 160 nM and the Ki (Melanocortin receptor 4 [13]) was 3.7 nM. For the same compound, the Kp at 1 h [8] was 0.2, the Tmax [9] was 5.3 h and the concentration at 1 h [10] was 12 ng/g. For the same compound, the AUC [11] was 2360 ng·h/mL and the concentration at 4 h [12] was 36 ng/g.

`COc1cc(Cl)ccc1CC(C)C(=O)N1CCN(c2ccc(C(F)(F)F)cc2[C@@H](N)CC(C)C)CC1` (stereo not given in full) showed a logD [2] of 4.5 and an AUC [21] of 249 ng·h/mL.

Source: ChEMBL document CHEMBL1138325, “Design, synthesis, in vitro, and in vivo characterization of phenylpiperazines and pyridinylpiperazines as potent and selective antagonists of the melanocortin-4 receptor” (J Med Chem, 2007)
